According to PMC12401638 (Drug Testing and Analysis, 2025):
Like-named read-outs stand apart in the source and are kept apart here.

Tests used:
[1] = tested on: both cannabinoid receptors; conditions: cited from earlier work
[2] = tested on: neuropathic pain; conditions: mouse model for neuropathic pain; cited from earlier work
[3] = biological target: T1, CB2 (Homo sapiens, UniProt P34972); conditions: [35S]GTPγS, cAMP and βarr2 recruitment assay; cited from earlier work
[4] = biological target: CB1 (Homo sapiens, UniProt P21554); assay: cell-based; type: cell-based
[5] = biological target: T1, CB2; assay: cell-based; type: cell-based
[6] = Metabolite identification by human liver microsome incubation and LC-QTOF-MS; type: in vitro ADME; conditions: HLM incubation 37°C, 2 h
In short: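 Pooled human liver microsomes (50 donors, 20 mg/mL stock) with NADPH (10 mM stock) in 100 mM phosphate buffer, pH 7.4, 10 mM MgCl2. Controls: buffer only, and buffer plus NADPH without microsomes. Microsomal samples run in duplicate. Incubated 2 h at 37°C, quenched with acetonitrile, centrifuged, supernatant partly dried and filtered. Analysed by LC-QTOF-MS with an ammonium formate (10 mM, pH 3) / MeOH:ACN gradient.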

CB1, sequence (P21554 whole entry): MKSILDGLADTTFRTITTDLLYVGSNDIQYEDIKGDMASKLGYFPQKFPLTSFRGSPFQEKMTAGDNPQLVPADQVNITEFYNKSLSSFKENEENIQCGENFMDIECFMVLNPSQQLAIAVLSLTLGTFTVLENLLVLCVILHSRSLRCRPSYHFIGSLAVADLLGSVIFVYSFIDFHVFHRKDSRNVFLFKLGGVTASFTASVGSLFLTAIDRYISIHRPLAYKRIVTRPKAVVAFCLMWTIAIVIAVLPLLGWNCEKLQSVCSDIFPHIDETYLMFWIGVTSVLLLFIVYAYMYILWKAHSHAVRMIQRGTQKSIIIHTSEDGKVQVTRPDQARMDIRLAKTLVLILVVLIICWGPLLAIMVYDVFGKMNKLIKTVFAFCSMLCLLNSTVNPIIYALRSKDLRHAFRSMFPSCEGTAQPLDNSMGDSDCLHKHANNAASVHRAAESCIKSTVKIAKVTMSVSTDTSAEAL
CB1, sequence (P32121 whole entry partner): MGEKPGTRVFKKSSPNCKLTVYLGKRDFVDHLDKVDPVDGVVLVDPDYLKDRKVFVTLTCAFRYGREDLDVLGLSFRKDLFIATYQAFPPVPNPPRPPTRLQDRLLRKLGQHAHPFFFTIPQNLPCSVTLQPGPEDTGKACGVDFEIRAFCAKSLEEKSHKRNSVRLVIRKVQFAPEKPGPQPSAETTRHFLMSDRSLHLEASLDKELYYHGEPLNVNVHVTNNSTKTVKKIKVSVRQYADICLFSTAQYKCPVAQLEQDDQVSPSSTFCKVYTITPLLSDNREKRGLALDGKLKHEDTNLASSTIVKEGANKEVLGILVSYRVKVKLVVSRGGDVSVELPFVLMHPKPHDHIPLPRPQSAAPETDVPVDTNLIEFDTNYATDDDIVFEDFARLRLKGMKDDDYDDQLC
T1 sequence (P34972 whole entry): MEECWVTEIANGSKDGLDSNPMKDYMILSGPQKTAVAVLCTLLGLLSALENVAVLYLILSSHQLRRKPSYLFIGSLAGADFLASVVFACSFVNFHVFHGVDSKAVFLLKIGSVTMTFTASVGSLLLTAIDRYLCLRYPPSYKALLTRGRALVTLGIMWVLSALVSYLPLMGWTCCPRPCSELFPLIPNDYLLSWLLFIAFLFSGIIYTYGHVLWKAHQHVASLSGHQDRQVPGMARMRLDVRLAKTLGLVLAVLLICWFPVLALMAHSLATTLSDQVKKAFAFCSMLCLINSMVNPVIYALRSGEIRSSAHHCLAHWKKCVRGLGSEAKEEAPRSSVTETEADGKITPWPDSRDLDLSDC
T1 sequence (P32121 whole entry partner): as the sequence (P32121 whole entry partner) above

Cc1c(Br)cn(Cc2ccc(F)cc2)c(=O)c1C(=O)NC1CCCCCC1 [B2, 5‐bromo‐N‐cycloheptyl‐1‐(4‐fluorobenzyl)‐4‐methyl‐2‐oxo‐1,2‐dihydropyridine‐3‐carboxamide]
activity and affinity at both cannabinoid receptors [1]: nanomolar activity and affinity

Cc1c(Br)cn(Cc2ccc(F)cc2)c(=O)c1NC(=O)C1CCCCCC1 [C2, N‐(5‐bromo‐1‐(4‐fluorobenzyl)‐4‐methyl‐2‐oxo‐1,2‐dihydropyridin‐3‐yl)cycloheptanecarboxamide]
antinociceptive activity [2]: displayed antinociceptive activity
activation potential at CB2 [3]: (very) limited activation potential
CB1 activity compared with CH-FUBBMPDORA [4]: more active than CH‐FUBBMPDORA
CB2 receptor activation potential compared with CH-FUBBMPDORA [5]: almost identical and equally weak

Cc1c(Br)cn(Cc2ccc(F)cc2)c(=O)c1NC(=O)C1CCCCC1 [CH‐FUBBMPDORA, N‐[5‐bromo‐1‐(4‐fluorobenzyl)‐4‐methyl‐2‐oxo‐1,2‐dihydropyridin‐3‐yl)cyclohexanecarboxamide]
EC50 [4]: 3780 nM
number of metabolites identified [6]: Four
Area (LC-QTOF-MS peak area) ([6]; with NADPH): 5.68e + 05
EC50 [5]: 4270 nM

CCCCCn1cc(C(=O)c2cccc3ccccc23)c2ccccc21 [JWH‐018]
E max (%) (95% CI), CB1, relative to CP55,940 (100%) [4]: 378 (348–409) %
EC50 ([4]; read-out: EC 50 (nM) (95% CI), CB1): 14.3 nM
E max (%) (95% CI), CB2, relative to CP55,940 (100%) [5]: 63.2 (55.8–70.9) %
EC50 ([5]; read-out: EC 50 (nM) (95% CI), CB2): 4.36 nM
